Results from ChEMBL document CHEMBL1799922, “Synthesis and antimycobacterial activity of prodrugs of indeno[2,1-c]quinoline derivatives” (Eur J Med Chem, 2011).
Values after ≈ are worked out from the molar mass of the structure shown. Active and inactive are the calls of the source. No cut-off for these calls is given here.

Legend:
[1] = tested on: Mycobacterium tuberculosis; assay: Antimicrobial activity against Mycobacterium tuberculosis H37Rv ATCC 27294 after 16 to 24 hrs by microplate alamar blue assay; assay type: functional
Method in brief: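 M. tuberculosis H37Rv inoculum 2×10^5 cfu/mL (100 µL) added to twofold dilutions in Middlebrook 7H12 medium; final test range 128 µM to 0.5 µM from 12.8 mM DMSO stocks. Incubated 37 °C; day 7 Tween 80 plus Alamar Blue added, further 16-24 h at 37 °C. Fluorescence ex 530/em 590 nm; MIC = lowest concentration giving >90% fluorescence reduction versus replicate bacteria-only controls. Rifampin, isoniazid controls.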

[2] = Selectivity index, ratio CC50 for human U937 cells to MIC for Mycobacterium tuberculosis H37Rv ATCC 27294; assay type: functional, U-937
[3] = Stability of the compound in 10% aqueous ammonia buffer at pH 8 assessed as hydrolysis to 2-bromo-6-(1H-imidazol-1-yl)-7H-indeno[2,1-c]quinolin-7-one oxime at 1 mg at 37 degC by LC-MS analysis; assay type: physicochemical; set-up: scale not given: the % may be the effect or the level left
Method in brief: (§1)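 Chemical hydrolysis: 1 mg prodrug dissolved in 1 mL of 10% aqueous ammonia in methanol (pH 8) and held in a thermostatted water bath at 37 °C, up to 24 h. Conversion to the parent oxime was followed by TLC and LC-MS. t1/2 is the time to 50% hydrolysis.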

[4] = Half life in 10% aqueous ammonia buffer at pH 8 assessed as hydrolysis to 2-bromo-6-(1H-imidazol-1-yl)-7H-indeno[2,1-c]quinolin-7-one oxime at 37 degC by LC-MS analysis; assay type: physicochemical; method in brief: as §1
Serum = assay: Stability of the compound in 80% human blood serum assessed as hydrolysis to 2-bromo-6-(1H-imidazol-1-yl)-7H-indeno[2,1-c]quinolin-7-one oxime at 1 mg after 24 hrs at 37 degC by LC-MS analysis; assay type: ADME, cell-free; set-up: scale not given: the % may be the effect or the level left
Method in brief: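 Enzymatic hydrolysis: 1 mg prodrug dissolved in 1 mL ethanol, then 200 µL preheated human blood serum diluted to 80% with 0.16 M phosphate buffer (pH 7.4) was added. Samples were kept at 37 °C (24 h) and centrifuged 10 min at 10,000 rpm. Remaining prodrug in the supernatant was monitored by TLC and LC-MS. t1/2 is the time to 50% hydrolysis.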

[5] = Cytotoxicity against human U937 cells assessed as cell viability at 10 ug/ml after 72 hrs by MTT assay; assay type: cell-based, U-937; settings: read-out: Activity
Method in brief: (§2)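 U937 human monocytic cells plated at 1 × 10^5 cells/mL and allowed to adhere for 1 h at 37 °C in 5% CO2. Non-adherent cells were washed off with RPMI 1640. Adherent cells were exposed to compound in triplicate, with medium alone as the live control and 3% Tween 20 as the dead control. MTT (5 mg/mL in PBS) was then added for 3 h at 37 °C. Formazan was dissolved in 0.4 M HCl/isopropanol and absorbance read at 600 nm. Results are expressed as % cell viability.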

[6] = Cytotoxicity against human U937 cells assessed as cell viability at 1.25 ug/ml after 72 hrs by MTT assay; assay type: cell-based, U-937; settings: read-out: Activity; method in brief: as §2
[7] = Cytotoxicity against human U937 cells assessed as cell viability at 5 ug/ml after 72 hrs by MTT assay; assay type: cell-based, U-937; settings: read-out: Activity; method in brief: as §2
[8] = Cytotoxicity against human U937 cells assessed as cell viability at 20 ug/ml after 72 hrs by MTT assay; assay type: cell-based, U-937; settings: read-out: Activity; method in brief: as §2
[9] = Octanol-water partition coefficient, log P of the compound at pH 7.4 at room temperature by UV spectrophotometric analysis; assay type: physicochemical
Method in brief: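 Shake-flask method at room temperature: 1-octanol and phosphate buffer (pH 7.4) were pre-saturated by shaking for 24 h. Compound at 10^-4 M in equal volumes of both phases was shaken vigorously for 1 h, left to stand 15 min, then centrifuged 10 min at 10,000 rpm. UV absorbance of each phase was read at 280 nm against blanks, and P was taken as the octanol/water absorbance ratio.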

| Compound | MIC [1] | viability at 72 h, 10 ug/ml [5] | viability at 72 h, 1.25 ug/ml [6] | logD [9] | other results |
| --- | --- | --- | --- | --- | --- |
| CC(C)(C)OC(=O)NC1(C(=O)O/N=C2\c3ccccc3-c3c2c(N2CCN(c4ccccn4)CC2)nc2ccc(Br)cc32)CCCC1 | inactive | – | – | – | – |
| CC(=O)OC1(C)c2ccccc2-c2c1c(-n1ccnc1)nc1ccc(Br)cc21 (stereo not drawn) | 1.88 µg/mL (≈ 4.33 µM) | 63% | 94% | 2.7 | Selectivity Index [2]: 7.5; Activity [3]: 90%; half-life [4]: 10 days; Activity (Serum): Not Active; viability at 72 h, 5 ug/ml [7]: 90%; viability at 72 h, 20 ug/ml [8]: 35% |
| CCCCCC(=O)O/N=C1\c2ccccc2-c2c1c(N1CCN(c3ccccn3)CC1)nc1ccc(Br)cc21 | 3.16 µg/mL (≈ 5.41 µM) | 85% | 96% | 2.1 | Selectivity Index [2]: >13; Activity [3]: 95%; half-life [4]: 24 days; Activity (Serum): 5%; viability at 72 h, 5 ug/ml [7]: 86%; viability at 72 h, 20 ug/ml [8]: 87% |
| CCCC(=O)OC1(C)c2ccccc2-c2c1c(-n1ccnc1)nc1ccc(Br)cc21 (stereo not drawn) | inactive | – | – | – | – |
| CC(C)C[C@H](NC(=O)OCC1c2ccccc2-c2ccccc21)C(=O)O/N=C1\c2ccccc2-c2c1c(N1CCN(c3ccccn3)CC1)nc1ccc(Br)cc21 | inactive | – | – | – | – |
| CC(C)C[C@H](NC(=O)OC(C)(C)C)C(=O)O/N=C1\c2ccccc2-c2c1c(N1CCN(c3ccccn3)CC1)nc1ccc(Br)cc21 | inactive | – | – | – | – |
| CCCC(=O)O/N=C1\c2ccccc2-c2c1c(N1CCN(c3ccccn3)CC1)nc1ccc(Br)cc21 | inactive | – | – | – | – |
| CCCCCCC(=O)O/N=C1\c2ccccc2-c2c1c(N1CCN(c3ccccn3)CC1)nc1ccc(Br)cc21 | inactive | – | – | – | – |
| CSCC[C@H](NC(=O)OC(C)(C)C)C(=O)O/N=C1\c2ccccc2-c2c1c(N1CCN(c3ccccn3)CC1)nc1ccc(Br)cc21 | inactive | – | – | – | – |
| CC(=O)O/N=C1\c2ccccc2-c2c1c(N1CCN(c3ccccn3)CC1)nc1ccc(Br)cc21 | inactive | – | – | – | – |
| CCC(=O)OC1(C)c2ccccc2-c2c1c(-n1ccnc1)nc1ccc(Br)cc21 (stereo not drawn) | inactive | – | – | – | – |
| CCCCCCCCCCCCCCC(=O)OC1(C)c2ccccc2-c2c1c(-n1ccnc1)nc1ccc(Br)cc21 (stereo not drawn) | inactive | – | – | – | – |
| O=C(/C=C/c1ccco1)O/N=C1\c2ccccc2-c2c1c(N1CCN(c3ccccn3)CC1)nc1ccc(Br)cc21 | 6 µg/mL (≈ 9.89 µM) | 85% | 100% | 1.4 | Activity [3]: 95%; half-life [4]: 4 days; Activity (Serum): Not Active |
| CCCCCCCCCCCCCC(=O)O/N=C1\c2ccccc2-c2c1c(-n1ccnc1)nc1ccc(Br)cc21 | inactive | – | – | – | – |
| CCCCCCCCCC(=O)O/N=C1\c2ccccc2-c2c1c(N1CCN(c3ccccn3)CC1)nc1ccc(Br)cc21 | inactive | – | – | – | – |
| CCCCCCCCCCCCCCC(=O)O/N=C1\c2ccccc2-c2c1c(N1CCN(c3ccccn3)CC1)nc1ccc(Br)cc21 | inactive | – | – | – | – |
| CCCCCCCCC(=O)O/N=C1\c2ccccc2-c2c1c(N1CCN(c3ccccn3)CC1)nc1ccc(Br)cc21 | inactive | – | – | – | – |
| CN(C)C(=O)O/N=C1\c2ccccc2-c2c1c(-n1ccnc1)nc1ccc(Br)cc21 | 0.27 µg/mL (≈ 0.584 µM) | 61% | 77% | 1.1 | Selectivity Index [2]: 49; Activity [3]: Not Active; Activity (Serum): Not Active; viability at 72 h, 5 ug/ml [7]: 82%; viability at 72 h, 20 ug/ml [8]: 50% |
| O=C(CNC(=O)OCC1c2ccccc2-c2ccccc21)O/N=C1\c2ccccc2-c2c1c(N1CCN(c3ccccn3)CC1)nc1ccc(Br)cc21 | 6 µg/mL (≈ 7.84 µM) | 73% | 68% | 1.4 | Activity [3]: 90%; half-life [4]: 1.5 days; Activity (Serum): 29% |
| O/N=C1\c2ccccc2-c2c1c(-n1ccnc1)nc1ccc(Br)cc21 | < 0.39 µg/mL | 77% | 100% | 0.2 | Selectivity Index [2]: >5; viability at 72 h, 5 ug/ml [7]: 91%; viability at 72 h, 20 ug/ml [8]: 77% |
| CC1(O)c2ccccc2-c2c1c(-n1ccnc1)nc1ccc(Br)cc21 (stereo not drawn) | 0.78 µg/mL (≈ 1.99 µM) | 64% | 93% | 1.7 | Selectivity Index [2]: 4.3; viability at 72 h, 5 ug/ml [7]: 64%; viability at 72 h, 20 ug/ml [8]: 37% |
| CCCCC(=O)O/N=C1\c2ccccc2-c2c1c(N1CCN(c3ccccn3)CC1)nc1ccc(Br)cc21 | inactive | – | – | – | – |
| CCCCCCCCCCCC(=O)O/N=C1\c2ccccc2-c2c1c(N1CCN(c3ccccn3)CC1)nc1ccc(Br)cc21 | inactive | – | – | – | – |
| O/N=C1\c2ccccc2-c2c1c(N1CCN(c3ccccn3)CC1)nc1ccc(Br)cc21 | 6.25 µg/mL (≈ 12.9 µM) | 56% | 100% | 3.3 | Selectivity Index [2]: 71; viability at 72 h, 5 ug/ml [7]: 100%; viability at 72 h, 20 ug/ml [8]: 49% |
| CN(C)C(=O)OC1(C)c2ccccc2-c2c1c(-n1ccnc1)nc1ccc(Br)cc21 (stereo not drawn) | 6 µg/mL (≈ 12.9 µM) | 69% | 63% | 1.9 | Activity [3]: Not Active; Activity (Serum): Not Active |
| COc1nc2ccc(Br)cc2cc1[C@@H](c1ccccc1)[C@@](O)(CCN(C)C)c1cccc2ccccc12 [BEDAQUILINE] | 0.06 µg/mL (≈ 0.108 µM) | – | – | – | – |
| O=C(O/N=C1\c2ccccc2-c2c1c(N1CCN(c3ccccn3)CC1)nc1ccc(Br)cc21)C1CC1 | inactive | – | – | – | – |
| CCCCCCCCCCCCCC(=O)OC1(C)c2ccccc2-c2c1c(-n1ccnc1)nc1ccc(Br)cc21 (stereo not drawn) | inactive | – | – | – | – |
| CN(C)C(=O)O/N=C1\c2ccccc2-c2c1c(N1CCN(c3ccccn3)CC1)nc1ccc(Br)cc21 | 1.56 µg/mL (≈ 2.8 µM) | 68% | 100% | 2.3 | Selectivity Index [2]: 88; Activity [3]: Not Active; Activity (Serum): Not Active; viability at 72 h, 5 ug/ml [7]: 100%; viability at 72 h, 20 ug/ml [8]: 47% |
